Assay outcomes deposited in PubChem by several laboratories.
Most compounds without a hit are left out; they make up all but 1.6% or so of the library.
ADAM10 inh = human ADAM10 inhibitors, primary screen, biochemical, QFRET, HTS; Disintegrin and metalloproteinase domain-containing protein 10 (Homo sapiens), O14672; recombinant ADAM10, EDANS/DABCYL FRET peptide cleavage, 3 h; inhibition, % at 7 µM; 370,000 tested, 0.62% active; AID 720582, 2013;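 active = inhibition above a per-campaign cutoff equal to the mean of compounds falling between control-based bounds plus 3 SD, cut at about 20% in these data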
ADAM17 inh = ADAM17 inhibitors, primary screen, biochemical, QFRET; Disintegrin and metalloproteinase domain-containing protein 17 (Homo sapiens), P78536; recombinant ADAM17, EDANS/DABCYL FRET peptide cleavage; inhibition, % at 6.95 µM; 370,000 tested, 0.83% active;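 active = inhibition above the mean of compounds lying between control limits plus 3 SD, set per campaign, cut at about 8.5% in these data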
DDE Tn6 FP inh = inhibitors of Tn6 peptide binding to fibrin DD(E), primary screen, biochemical, fluorescence polarization, human fibrin, Tn6 probe; Fibrin DD(E) TRITC-Tn6 fluorescence polarization displacement; inhibition, % at 8.3 µM; 370,000 tested, 0.21% active; AID 720509, 2013;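 active = inhibition above a per-campaign cutoff: mean of compounds within control limits plus 3 SD, cut at about 15% in these data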
Target sequence (P02675 whole entry, looked up): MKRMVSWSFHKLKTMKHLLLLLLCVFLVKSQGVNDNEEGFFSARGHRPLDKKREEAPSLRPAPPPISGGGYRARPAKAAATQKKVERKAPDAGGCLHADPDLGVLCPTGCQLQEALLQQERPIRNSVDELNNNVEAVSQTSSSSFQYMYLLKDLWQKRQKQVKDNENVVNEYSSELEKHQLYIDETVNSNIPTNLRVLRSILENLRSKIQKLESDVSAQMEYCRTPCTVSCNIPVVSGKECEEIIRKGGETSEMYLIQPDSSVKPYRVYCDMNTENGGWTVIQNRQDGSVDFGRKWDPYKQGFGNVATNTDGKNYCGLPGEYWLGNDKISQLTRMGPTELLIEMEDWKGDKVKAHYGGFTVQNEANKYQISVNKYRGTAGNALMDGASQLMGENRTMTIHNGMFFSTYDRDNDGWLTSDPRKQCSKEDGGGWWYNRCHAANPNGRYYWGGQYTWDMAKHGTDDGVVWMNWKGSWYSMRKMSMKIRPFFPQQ
DDE Tn7 FP inh = inhibitors of Tn7 peptide binding to fibrin DD(E), primary screen, biochemical, fluorescence polarization, human fibrin, Tn7 probe; FP displacement of FITC-Tn7 peptide from fibrin DD(E); 0% = median of compound wells per plate; inhibition, % at 8.3 µM; 370,000 tested, 0.13% active;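 active = inhibition above the mean of compounds falling within the control limits plus 3 SD of them, cut at about 14% in these data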
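Test system – human fibrin DD(E) · Times – 10 min preincubation, 3 h with tracer, room temperature · Detection – fluorescence polarization of the labelled Tn7 tracer · Measure – percent inhibition normalized to high-control wells · Benchmarks – high control wells with 10 µM unlabelled Aha-Tn7 peptide (full inhibition) · Repeats – singlicate testing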
MT1-MMP act inh = blockers of MT1-MMP proenzyme processing, primary screen, HT1080 RFP-PRO-GFP cells, GFP/RFP fluorescence; Matrix metalloproteinase-14 (Homo sapiens), P50281; GFP/RFP ratio fluorescence, overnight; percent of plate control window, DMSO zero; GFP/RFP ratio change, % at 20 µM; 360,000 tested, 0.061% active;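 active = GFP/RFP ratio change of at least 30% with cell ATP level not reduced by more than half and red fluorescence within 50% of control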
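Test system: HT1080 RFP-PRO-GFP cells; Benchmarks: DMSO and RFP-L50D-GFP cell wells; Timing: cells overnight before dosing, compound overnight, 37 °C, 5% CO2; Compound: one 20 µM compound dose with 1% DMSO; Read-out: GFP/RFP fluorescence ratio.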
ADAM10 confirm = human ADAM10 inhibitors, confirmation, biochemical, QFRET, triplicate; shares compounds with ADAM10 inh; ADAM10 QFRET peptide cleavage, EDANS fluorescence; inhibition, % at 6.95 µM; 2,100 tested, 1% active;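 active = inhibition above about 20% chosen separately for each screening run, limit read from the data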
ADAM17 ctr = ADAM17 inhibitors, counter-screen for ADAM10 exosite inhibitor project, biochemical, QFRET, high throughput | shares compounds with ADAM10 inh | ADAM17 QFRET peptide cleavage, EDANS fluorescence | inhibition, % at 6.95 µM | AID 743214, 2013 | 2,100 tested, 0.5% active;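 active = mean triplicate inhibition above the solvent-only control wells' mean plus 3 SD, cut at about 12% in these data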
ADAM10 counter = ADAM10 inhibitors, counter-screen for ADAM17 exosite inhibitor project, biochemical, FRET, human ADAM10. recombinant ADAM10, EDANS/DABCYL FRET peptide cleavage, 3 h. AID 743256, 2014. 2,900 tested, 47% active. shares compounds with ADAM17 inh. inhibition, % at 6.95 µM;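 active = mean inhibition over the triplicate runs exceeds the activity threshold set in the earlier primary screen, cut at about 20% in these data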
ADAM17 confirm = ADAM17 inhibitors, hit retest, confirmation, biochemical, QFRET peptide cleavage; inhibition, % at 6.95 µM; 2,900 tested, 65% active; shares compounds with ADAM17 inh; recombinant ADAM17, EDANS/DABCYL QFRET peptide cleavage;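 active = mean inhibition across replicates above the hit cutoff set in the primary screen, cut at about 8.5% in these data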
A number is an active result; – = inactive; · = no result shown.

SMILES	ADAM10 inh	ADAM17 inh	DDE Tn6 FP inh	DDE Tn7 FP inh	MT1-MMP act inh	ADAM10 confirm	ADAM17 ctr	ADAM10 counter	ADAM17 confirm
C[C@@H]1CN([C@@H](C)CO)C(=O)c2ccccc2-c2ccccc2CO[C@@H]1CN(C)Cc1ccc(Cl)c(Cl)c1	22	–	–	–	·	–	–	·	·
COc1ccc(CCC(=O)NNC(=O)c2cc(Cl)ccc2OC)cc1OC	–	–	–	–	–	·	·	·	·
CN(Cc1ccccc1)C(=O)Cn1nnc(-c2ccccc2)c1COc1ccc2ccccc2c1	34	20	–	–	–	–	–	25	16
NC(CCc1ccccc1)c1csc(NC(=O)NCCc2ccccc2)n1 (configuration not stated)	–	–	–	–	–	·	·	·	·
CCO[C@@H]1OC(C(=O)O)=C[C@H](c2csc3ccccc23)[C@H]1CCCO	–	–	–	–	–	·	·	·	·
NC1=[N+](Cc2ccccc2)C(Cc2ccccc2)C2C(=C3CCCCC3n3c(=O)n(-c4ccccc4)c(=O)n32)N1 (configuration not stated)	–	–	–	–	·	·	·	·	·
O=c1ccn(C2CC(O)C(COC(c3ccccc3)(c3ccccc3)c3ccccc3)O2)c(=O)[nH]1 (configuration not stated)	–	–	–	–	·	·	·	·	·
O=C(CN(c1cccc(Br)c1)S(=O)(=O)c1ccccc1)N/N=C/c1cc([N+](=O)[O-])ccc1O	26.8	16.2	–	–	–	–	–	28.1	16.7
Cc1[nH]c2ccccc2c1CC(=O)Nc1ccc(N(C)c2cccnc2)c(-c2cccc(Cl)c2)c1	–	–	–	–	·	·	·	·	·
COc1ccc(S(=O)(=O)N(CC(=O)Nc2ccc(S(=O)(=O)N3CCOCC3)cc2)Cc2ccc(F)cc2)cc1	31.9	9.4	–	–	–	–	–	41.2	16.5
COc1ccc(Cl)cc1NC(=S)NCCc1c[nH]c2ccccc12	22.0	10.1	–	–	–	–	–	35.9	21.0
OC(c1ccc(Cl)c(F)c1)c1ncc(-c2cccc(C(F)(F)F)c2)[nH]1 (configuration not stated)	32	11	–	–	–	–	–	26	14
O=C(/C=C/c1cccc(C(F)(F)F)c1)Nc1cccc(C(F)(F)F)c1	26	12	–	–	–	–	–	29	17
Cc1oc2c(c(C)nn2-c2ccccc2)c(=O)c1Cl	–	–	–	–	·	·	·	·	·
COc1ccc(N2CC(C)Cn3c2nc2c3c(=O)n(CCN3CCOCC3)c(=O)n2C)cc1 (configuration not stated)	–	–	–	–	–	·	·	·	·
CCN(Cc1ccccc1)C(=O)Nc1c(Cl)cccc1Cl	–	–	–	–	·	·	·	·	·
COc1ccc(-c2cc(=O)c3c(O)c(OC)c(O)cc3o2)cc1	–	–	–	–	–	·	·	·	·
